Bioassay records as filed in PubChem BioAssay.
NR2E3 ag-1 = inhibitors of NR2E3-RetCOR corepressor binding, primary screen, NR2E3 agonist project, biochemical, TR-FRET, GST-NR2E3, biotin-RetCOR; inhibition of corepressor binding, % at 4.78 µM; 1536-well; Photoreceptor-specific nuclear receptor (Homo sapiens), Q9Y5X4; 320,000 compounds, 0.12% hits;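 active = percent inhibition above the cutoff of mean plus 3 SD of all tested compounds, set per screening campaign, cut at about 20% in these data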;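 also: 0% = DMSO wells and 100% = biotin wells as full block of FRET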
Target sequence (Q9Y5X4 whole entry, looked up): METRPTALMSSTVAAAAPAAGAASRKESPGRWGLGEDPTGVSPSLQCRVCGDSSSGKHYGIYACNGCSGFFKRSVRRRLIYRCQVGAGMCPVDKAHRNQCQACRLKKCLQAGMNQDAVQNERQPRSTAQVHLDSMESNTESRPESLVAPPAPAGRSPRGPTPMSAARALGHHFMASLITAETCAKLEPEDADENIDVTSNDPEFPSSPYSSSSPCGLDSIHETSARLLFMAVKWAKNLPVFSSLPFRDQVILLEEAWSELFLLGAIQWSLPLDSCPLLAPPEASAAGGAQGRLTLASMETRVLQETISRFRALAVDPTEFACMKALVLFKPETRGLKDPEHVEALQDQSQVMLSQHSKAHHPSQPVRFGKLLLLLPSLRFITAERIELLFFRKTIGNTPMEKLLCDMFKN
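System: GST-NR2E3 and biotin-RetCOR proteins; probe or stimulus: 7 nM biotin-RetCOR; doses: compound at 4.8 µM, single dose; schedule: Compound–protein incubation for 5 h at 4 °C; detection: time-resolved FRET; read-out: percent inhibition; controls: biotin wells as high control, 0.6% DMSO wells as low control; format: 1536-well plates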
aDG glyco act = activators of alpha-DG glycosylation, primary screen, uHTS, Pro5-aDG cells, AlphaScreen. alpha-DG glycosylation AlphaScreen (IIH6); 0% Pro5, 100% B10-LARGE cell signal. activation, % at 10 µM. 360,000 compounds, 0.22% hits;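 active = activation of at least 8% versus controls, or a plate z-score of at least 8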;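 also: Pro5 are CHO cells carrying HIG-tagged alpha-DG that lacks glycosylation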
697 NFkB inh = inhibitors of PMA/ionomycin-induced NF-kB reporter, 697 cells, primary screen, B-cell NF-kB inhibitor project, cell-based, luminescence, uHTS; 697 B-cell NF-kB luciferase reporter, 16 h; inhibition, % at 4 µM; 330,000 compounds, 0.33% hits; AID 435022, 2010; in the data active = inhibition above about 35%
Jurkat NFkB inh = inhibitors of induced NF-kB luciferase reporter, primary screen, TCR NF-kB activation inhibitor project, cell-based, luminescence, uHTS; AID 435003, 2010; Jurkat, PMA/ionomycin-induced NF-kB luciferase reporter; 330,000 compounds, 0.53% hits; inhibition, % at 4 µM; in the data active = inhibition above about 50%
NR2E3 ag-2 = NR2E3 agonists in two-hybrid cells, primary screen, cell-based, luminescence, CHO-S, Gal4-NCOR/VP16-NR2E3 | Photoreceptor-specific nuclear receptor (Homo sapiens), Q9Y5X4 | luciferase | inhibition of corepressor binding, % at 3.98 µM | 360,000 compounds, 0.35% hits;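 active = inhibition above the mean of all tested compounds plus 3 SD, cut at about 70% in these data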;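 also: 0% = DMSO with NR2E3 transfected cells and 100% = cells lacking NR2E3 construct; higher means lower luciferase signal from less NR2E3 corepressor binding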
MPTP inh = mitochondrial permeability transition pore inhibitors, primary screen, biochemical, isolated mouse mitochondria, absorbance | Ca2+ swelling absorbance, 30 min | inhibition, % at 10 µM | 360,000 compounds, 1.4% hits;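 active = inhibition of 50% or more, scaled per plate between neutral and stimulator controls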;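 also: 0% = DMSO wells given calcium and 100% = 1 mM EGTA wells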
MPTP counter = fluorescence retest of MPTP screen hits in isolated mitochondria, single concentration | shares compounds with MPTP inh | membrane potential, Rhodamine 123 fluorescence | inhibition, % at 10 µM | 5,000 compounds, 78% hits; in the data active = inhibition above about 22%;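 also: 0% = DMSO vehicle and 100% = positive control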
MPTP abs DR = mitochondrial permeability transition pore inhibitors, dose response, biochemical, absorbance, uHTS hits | 780 compounds, 58% hits | isolated mitochondria swelling | IC50, µM | shares compounds with MPTP inh; in the data active = IC50 below about 20 µM
MPTP counter DR = fluorescent counter-screen in isolated mitochondria, dose response, counter-screen for MPTP inhibitor project, biochemical, fluorescence, uHTS hits | shares compounds with MPTP inh | 780 compounds, 49% hits | isolated mitochondria counterscreen, fluorescence read-out | IC50, µM; in the data active = IC50 below about 80 µM
* marks the source's active call; other numbers are inactive results; i = inactive; . = not tested or not shown. Hits are enriched below; roughly 2.4% of the tested compounds scored in any of these assays.

SMILES	NR2E3 ag-1	aDG glyco act	697 NFkB inh	Jurkat NFkB inh	NR2E3 ag-2	MPTP inh	MPTP counter	others
COc1cccc(-c2nc(CSCC(=O)N3CCc4ccccc43)c(C)o2)c1	-5.2	0.0	6.4	-3.1	10.7	3.3	.
O=C(NCCc1ccc(Cl)cc1)c1ccc2ccccc2n1	0.6	-0.1	-31.8	-8.2	-100.8	1.6	.
COC1OC(c2ccccc2)=C(c2cnc(N)nc2)c2ccc(F)cc21 (stereo unspecified)	.	0.1	.	.	-32.1	-1.6	.
Cc1cc(C)c(OCC(=O)OCC(=O)NCCC2=CCCCC2)c(C)c1	3.7	-0.3	6.9	3.0	-19.2	-0.3	.
CCOC(=O)Cn1c(=N)n(CCOc2ccc(OC)cc2)c2ccccc21	1.2	0.1	6.9	-1.7	3.9	25.9	.
COc1cc2c(cc1OC)C(c1cc(OC)c(OC)cc1[N+](=O)[O-])N(C(C)=O)CC2 (stereo unspecified)	4.0	-0.1	4.6	-2.3	-35.5	0.8	.
O=C(Nc1ccc2c(c1)Cc1ccccc1-2)c1ccc(Br)o1	1.1	-0.5	-19.9	-38.1	-99.3	0.4	.
CC(C)CN1C(=O)c2ccc(C(=O)Nc3ccncc3)cc2C1=O	1.3	0.0	7.2	12.9	-3.3	60.0*	70.3*
C[C@@H]1CC2=C(C(=O)OC(C)(C)O2)[C@H](c2ccc(F)cc2)O1	.	-0.1	.	.	-3.2	-0.1	.
CCOc1ccc(-c2csc(/C(C#N)=C\c3ccc(O)c([N+](=O)[O-])c3)n2)cc1	4.0	1.0	-24.4	18.2	-38.7	73.1*	70.3*
NCCCn1c(C(=O)c2ccc(Cl)cc2)c2ccc(C(F)(F)F)cc2[n+]1[O-]	0.0	0.3	-26.0	-6.3	-17.2	64.6*	-18.4	MPTP abs DR=8.67*;MPTP counter DR=>80
Cc1ccc(C)c(NC(=O)c2cc3ccccn3n2)c1	0.6	0.0	-60.1	-105.9	-126.0	52.8*	5.1	MPTP abs DR=i;MPTP counter DR=>80
O=C(NCCSCc1ccco1)Nc1cc(Cl)cc(Cl)c1	-3.8	0.1	5.8	1.7	-31.8	86.5*	90.2*
Cc1ccc(S(=O)(=O)NCCNC(=O)c2ccccc2)cc1	2.7	-0.4	13.9	6.9	15.4	-1.6	.
O=C(NCc1ccc(F)cc1)c1cc(-c2ccccn2)nc2ccc(S(=O)(=O)N3CCOCC3)cc12	.	0.1	.	.	-28.9	0.2	.
Cn1ncc(SCc2ccccc2)c(Cl)c1=O	0.4	1.2	-13.6	20.5	-6.9	57.9*	21.7*
CCOC(=O)c1cc(CC)sc1NC(=O)c1ccc2c(c1)OCCO2	0.9	0.5	-6.5	-22.6	-23.9	2.0	.
COC(=O)[C@]12CCCCC=C1N(Cc1ccc(Cl)cc1Cl)C(=O)[C@H](CC(=O)NCC1CCCCC1)C2	.	-0.1	.	.	-12.5	0.4	.
Nc1nc2nn(-c3ccccc3)nc2c(=O)[nH]1	-0.6	0.3	-45.1	-22.0	-30.3	-0.2	.
CC(=O)N(\C=C/C=C/C=C1\Sc2ccccc2C1=O)c1ccccc1	0.5	0.1	-11.0	-1.2	-33.5	61.8*	62.4*
CCN(CC)CCOc1ccc(/C(=C(/Cl)c2ccccc2)c2ccccc2)cc1	-0.9	0.6	-9.3	-7.4	12.5	98.4*	-1.6	MPTP abs DR=19.5*;MPTP counter DR=43.3*
Cc1ccc(S(=O)(=O)NC(C)(C)CSc2nnc(Nc3ccccc3)s2)cc1	-0.6	1.6	-12.4	-8.6	8.7	64.7*	66.0*
Cc1c(Cl)cccc1NC(=O)CSC(N)=O	-2.3	-0.4	-1.2	-1.5	-44.2	0.3	.
CC(C)CCN1C(=O)c2ccc(C(=O)Nc3ccc(Br)cc3C(=O)O)cc2C1=O	2.4	-0.1	-5.0	1.0	5.7	92.7*	45.9*
O=C(NNC1=NCCCCC1)Nc1cccc(Cl)c1	.	-0.1	-42.6	-70.5	-45.8	-0.4	.
SMILES	NR2E3 ag-1	aDG glyco act	697 NFkB inh	Jurkat NFkB inh	NR2E3 ag-2	MPTP inh	MPTP counter	others
O=S(=O)(c1ccc(-c2csc(Nc3ccc(F)cc3)n2)cc1)N1CCCC1	-0.1	-0.2	-39.4	15.5	0.7	84.4*	69.4*
O=C(CSc1nc2c(c(=O)[nH]1)CCC2)Nc1ccccc1Cl	2.3	0.0	21.1	8.3	-39.6	0.9	.
O=C(Nc1ccc(F)c(Cl)c1)Nc1ccc(Cl)cn1	1.4	0.0	-10.9	-14.1	-16.4	87.4*	96.3*
O=C(NCCc1ccncc1)Nc1cccc(Cl)c1	-0.7	0.5	-24.5	-23.7	7.0	0.2	.
COc1cccc(C(=O)/C=C/Nc2ccc(S(=O)(=O)Nc3ccc(C(C)=O)cc3)cc2)c1	5.5	0.0	-3.0	4.5	-37.4	0.7	.
CN(c1ccc(OCC(=O)OCC(=O)Nc2ccc(F)cc2)cc1)S(=O)(=O)c1ccc(Cl)cc1	-2.6	-0.4	-12.0	5.4	-4.8	8.3	.
O=C(NC(NC(=S)Nc1c(Cl)cc(Cl)cc1Cl)C(Cl)(Cl)Cl)OCc1ccccc1 (stereo unspecified)	0.9	2.3	-8.4	-9.1	-4.6	78.1*	62.7*
COc1ccc(-c2cc3ccc(OCC(C)=O)cc3oc2=O)cc1OC	0.8	0.3	-52.1	-71.3	-55.7	-2.0	.
COc1cc(C(=O)N(C)CC2CCN(CCc3cccc(C(F)(F)F)c3)CC2)ccc1C	1.8	0.5	-7.2	4.3	15.6	81.0*	0.8	MPTP abs DR=7.63*;MPTP counter DR=24.8*
COc1ccc(NC(=O)COc2ccc(N(C)S(=O)(=O)c3ccc(Cl)cc3)cc2)cc1OC	0.8	0.9	-17.9	37.1	8.3	76.4*	90.0*
CCCCOc1ccc(/C=C/C(=O)OCC(=O)c2c(N)n(C)c(=O)n(C)c2=O)cc1OCC	6.2	-0.3	-32.4	-7.3	-21.4	-0.3	.
CN(C)c1nn(C(=O)Nc2cccc(C(F)(F)F)c2)cc1-c1ccccc1	-0.9	-0.1	13.1	-5.4	14.7	90.4*	100.7*
CC(=O)/C(=N\Nc1ccccc1)Sc1cccc2cccnc12	1.9	-0.3	-17.1	3.5	-6.4	0.4	.
CCOC(=O)C1(CCOC)CCN(Cc2cccc(OCc3ccccc3)c2)CC1	5.9	0.5	1.3	12.7	8.0	55.3*	9.7	MPTP abs DR=14.6*;MPTP counter DR=26.5*
COc1ccc(CN2CCC(CO)(CCOc3ccccc3)CC2)cc1C	3.0	0.1	8.0	5.5	-32.6	67.7*	-1.8	MPTP abs DR=20*;MPTP counter DR=>80
CCN1CCCC1CNC(=O)c1cc2c(C)nc3ccccc3c2o1 (stereo unspecified)	-0.9	0.7	4.5	-35.4	16.7	-0.7	.
CN(c1ccccc1)S(=O)(=O)c1ccc(NC(=O)c2ccc(F)cc2)cc1	4.5	0.0	-32.2	-9.6	-4.8	58.3*	60.6*
